According to ChEMBL document CHEMBL1145965, “4-Substituted 4-hydroxycyclohexa-2,5-dien-1-ones with selective activities against colon and renal cancer cell lines” (J Med Chem, 2003):

Assays:
BT-549 = experiment: Concentration of compound that cause 50% cytotoxicity of BT-549 breast cancer cell line; type: functional; settings: Homo sapiens, read-out: Log LC50 (the source's name) (converted)
Outline: (§1)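 NCI 60-cell-line panel screen. Each line was seeded in 96-well plates at a density set by its growth characteristics and incubated drug-free for 24 h. Test agents were then added at five 10-fold dilutions, with a top concentration of 100 μM.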

EKVX = experiment: Concentration of compound that cause 50% cytotoxicity of EKVX non small cell lung cancer cell line; type: functional; settings: Homo sapiens, read-out: Log LC50 (the source's name) (converted); outline: as §1
[1] = test system: Panel NCI-60 (60 carcinoma cell lines); experiment: In vitro mean growth lethal concentration in renal subpanel against 60-cell panel; type: functional; settings: Homo sapiens, read-out: Mean LC50
MOLT-4 = experiment: Concentration of compound that cause 50% cytotoxicity of MOLT-4 leukemia cell line; type: functional; settings: Homo sapiens, read-out: LC50 (the source's name); outline: as §1
A549 = experiment: Inhibitory activity against A549 lung adenocarcinoma cell line; type: functional, cell-based; settings: Homo sapiens
Outline: (§2)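 Cells grown in RPMI 1640 with 2 mM L-glutamine and 10% fetal calf serum, 37 °C, 5% CO2. Seeded at 5 × 10³ per well, 24 h adherence, then drug 0.1 nM–100 μM final (n = 8; DMSO stocks, dilutions in medium) for 72 h.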

U-251 = experiment: Concentration of compound that cause 50% cytotoxicity of U251 CNS cancer cell line; type: functional; settings: Homo sapiens, read-out: Log LC50 (the source's name) (converted); outline: as §1
SR = experiment: Concentration of compound that cause 50% cytotoxicity of SR leukemia cell line; type: functional; settings: Homo sapiens, read-out: LC50 (the source's name); outline: as §1
SK-OV-3 = experiment: Concentration of compound that cause 50% cytotoxicity of SK-OV-3 ovarian cancer cell line; type: functional; settings: Homo sapiens, read-out: Log LC50 (the source's name) (converted); outline: as §1
SK-MEL-5 = experiment: Concentration of compound that cause 50% cytotoxicity of SK-MEL-5 melanoma cell line; type: functional; settings: Homo sapiens, read-out: Log LC50 (the source's name) (converted); outline: as §1
OVCAR-8 = experiment: Concentration of compound that cause 50% cytotoxicity of OVCAR-8 ovarian cancer cell line; type: functional; settings: Homo sapiens, read-out: Log LC50 (the source's name) (converted); outline: as §1
IGROV-1 = experiment: Concentration of compound that cause 50% cytotoxicity of IGROV1 ovarian cancer cell line; type: functional; settings: Homo sapiens, read-out: Log LC50 (the source's name) (converted); outline: as §1
CAKI-1 = experiment: Concentration of compound that cause 50% cytotoxicity of CAKI-1 renal cancer cell line; type: functional; settings: Homo sapiens, read-out: Log LC50 (the source's name) (converted); outline: as §1
HCT-116 [2] = experiment: Inhibitory activity against HCT116 colon cancer cell line; type: functional, cell-based; settings: Homo sapiens; outline: as §2
MDA-N = experiment: Concentration of compound that cause 50% cytotoxicity of MDA-N breast cancer cell line; type: functional; settings: Homo sapiens, read-out: Log LC50 (the source's name) (converted); outline: as §1
SW-620 [3] = experiment: In vitro lethal concentration against least sensitive colon SW-620 cell line; type: functional; settings: Homo sapiens, read-out: LC50 (the source's name)
NCI/ADR-RES = experiment: Concentration of compound that cause 50% cytotoxicity of NCI/ADR-RES breast cancer cell line; type: functional; settings: Homo sapiens, read-out: LC50 (the source's name); outline: as §1
SNB-75 = experiment: Concentration of compound that cause 50% cytotoxicity of SNB-75 CNS cancer cell line; type: functional; settings: Homo sapiens, read-out: Log LC50 (the source's name) (converted); outline: as §1
HCT-116 [4] = experiment: Concentration of compound that cause 50% cytotoxicity of HCT116 colon cancer cell line; type: functional; settings: Homo sapiens, read-out: Log LC50 (the source's name) (converted); outline: as §1
NCI-H322M = experiment: Concentration of compound that cause 50% cytotoxicity of NCI-H322M non small cell lung cancer cell line; type: functional; settings: Homo sapiens, read-out: Log LC50 (the source's name) (converted); outline: as §1
COLO 205 = experiment: Concentration of compound that cause 50% cytotoxicity of COLO 205 colon cancer cell line; type: functional; settings: Homo sapiens, read-out: Log LC50 (the source's name) (converted); outline: as §1
SF-268 = experiment: Concentration of compound that cause 50% cytotoxicity of SF-268 CNS cancer cell line; type: functional; settings: Homo sapiens, read-out: Log LC50 (the source's name) (converted); outline: as §1
KM12 = experiment: Concentration of compound that cause 50% cytotoxicity of KM12 colon cancer cell line; type: functional; settings: Homo sapiens, read-out: Log LC50 (the source's name) (converted); outline: as §1
[5] = test system: Panel NCI-60 (60 carcinoma cell lines); experiment: In vitro mean growth lethal concentration in colon subpanel against 60-cell panel; type: functional; settings: Homo sapiens, read-out: Mean LC50
ACHN = experiment: Concentration of compound that cause 50% cytotoxicity of ACHN renal cancer cell line; type: functional; settings: Homo sapiens, read-out: Log LC50 (the source's name) (converted); outline: as §1
HOP-92 = experiment: Concentration of compound that cause 50% cytotoxicity of HOP-92 non small cell lung cancer cell line; type: functional; settings: Homo sapiens, read-out: Log LC50 (the source's name) (converted); outline: as §1
K562 = experiment: Concentration of compound that cause 50% cytotoxicity of K-562 leukemia cell line; type: functional; settings: Homo sapiens, read-out: LC50 (the source's name); outline: as §1
MDA-MB-435 = experiment: Concentration of compound that cause 50% cytotoxicity of MDA-MB-435 breast cancer cell line; type: functional; settings: Homo sapiens, read-out: Log LC50 (the source's name) (converted); outline: as §1
SW-620 [6] = experiment: Concentration of compound that cause 50% cytotoxicity of SW-620 colon cancer cell line; type: functional; settings: Homo sapiens, read-out: LC50 (the source's name); outline: as §1
SF-295 = experiment: Concentration of compound that cause 50% cytotoxicity of SF-295 CNS cancer cell line; type: functional; settings: Homo sapiens, read-out: Log LC50 (the source's name) (converted); outline: as §1
NCI-H460 = experiment: Concentration of compound that cause 50% cytotoxicity of NCI-H460 non small cell lung cancer cell line; type: functional; settings: Homo sapiens, read-out: Log LC50 (the source's name) (converted); outline: as §1
RXF 393 = experiment: Concentration of compound that cause 50% cytotoxicity of RXF393 renal cancer cell line; type: functional; settings: Homo sapiens, read-out: Log LC50 (the source's name) (converted); outline: as §1
LOX IMVI = experiment: Concentration of compound that cause 50% cytotoxicity of LOX IMVI melanoma cell line; type: functional; settings: Homo sapiens, read-out: Log LC50 (the source's name) (converted); outline: as §1

O=C1C=CC(O)(c2nc3ccccc3s2)C=C1
CC50 (BT-549): 4.79 µM | CC50 (EKVX): 5.75 µM | CC50 [1]: 1.57 µM | CC50 (MOLT-4): > 4 µM | IC50 (A549): 2.35 µM | CC50 (U-251): 2.57 µM | CC50 (SR): > 4 µM | CC50 (SK-OV-3): 38 µM | CC50 (SK-MEL-5): 24 µM | CC50 (OVCAR-8): 5.01 µM | CC50 (IGROV-1): 5.37 µM | CC50 (CAKI-1): 1.35 µM | IC50 (HCT-116 [2]): 0.04 µM | CC50 (MDA-N): 1 µM | CC50 (SW-620 [3]): > 100 µM | CC50 (NCI/ADR-RES): > 4 µM | CC50 (SNB-75): 4.68 µM | CC50 (HCT-116 [4]): 0.468 µM | CC50 (NCI-H322M): 23.4 µM | CC50 (COLO 205): 5.13 µM | CC50 (SF-268): 6.31 µM | CC50 (KM12): 4.37 µM | CC50 [5]: 1.76 µM | CC50 (ACHN): 2.75 µM | CC50 (HOP-92): 3.72 µM | CC50 (K562): > 4 µM | CC50 (MDA-MB-435): 1.51 µM | CC50 (SW-620 [6]): > 4 µM | CC50 (SF-295): 4.68 µM | CC50 (NCI-H460): 44.7 µM | CC50 (RXF 393): 0.575 µM | CC50 (LOX IMVI): 3.8 µM
